This passage reports Km results from article PMC5634022 (Journal of Insect Science, 2014).

The test system of the test is CarE (carboxylesterase, EC3.1.1.1), final purified. The experiment in a line: esterase activity, Fast Blue B, Lineweaver-Burk. Type of test: biochemical, Dendrolimus superans. To be noted: read-out: K m (mol/liter); 35°C; kcat unit printed as s. In a few lines: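 Carboxylesterase from sixth-instar larval tissue homogenate, purified at 4°C by ammonium sulfate precipitation, Sephadex G-25, DEAE-52 and hydroxyapatite chromatography. Enzyme incubated 10 min at 35°C with α- or β-naphthyl acetate at five concentrations (0.1875–3.0 × 10^-4 mol/liter). Stopped with SDS/Fast Blue B; read at 600 nm. Km and Vmax from Lineweaver–Burk plots. Kcat from SDS-PAGE molecular weight and Vmax.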

With `CC(=O)Oc1ccc2ccccc2c1` [β-NA], the Km was 0.000162 mol/L.
